According to ChEMBL document CHEMBL2146367, “Novel fluorescent ceramide derivatives for probing ceramidase substrate specificity” (Bioorg Med Chem, 2012):

Tests used:
[1] = substrate: CCCCCCCCCCCCCCCC(=O)N[C@@H](CO)[C@H](O)/C=C/CCCCCCCCCNc1ccc([N+](=O)[O-])c2nonc12; test: (§1) Activity of human recombinant neutral ceramidase after 60 mins by Lineweaver-Burk plot analysis
Summary of the method: (§2)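 Human recombinant nCDase held at 20 ng/mL in 200 mM sodium acetate pH 7.0 with 200 mM NaCl and 0.1% Triton X-100. Substrate varied from 5 to 150 or 5 to 180 µM, DMSO <5%. Incubated 60 min at 37 °C, chloroform/methanol quench, TLC with fluorescence imaging. Kinetic constants from Lineweaver-Burk plots, mean ± SD of triplicate experiments.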

[2] = substrate: CCCCCCCCCCCCC/C=C/[C@@H](O)[C@H](CO)NC(=O)CCCCCCCCCCCOc1ccc2c(=O)cc3oc4cc(N(CC)CC)ccc4nc-3c2c1; test: as §1; summary of the method: as §2
[3] = substrate: CCCCCCCCCCCCCCCC(=O)N[C@@H](CO)[C@H](O)/C=C/CCCCCCCCCOc1ccc2c(=O)cc3oc4cc(N(CC)CC)ccc4nc-3c2c1; test: as §1; summary of the method: as §2
[4] = substrate: CCCCCCCCCCCCC/C=C/[C@@H](O)[C@H](CO)NC(=O)CCCCCCCCCCCNc1ccc([N+](=O)[O-])c2nonc12; test: as §1; summary of the method: as §2
[5] = substrate: CCCCCCCCCCCCCCCC(=O)N[C@@H](CO)[C@H](O)/C=C/CCCCCCCCCNc1ccc([N+](=O)[O-])c2nonc12; test: (§3) Activity of human recombinant neutral ceramidase assessed per ng of protein after 60 mins by Lineweaver-Burk plot analysis; summary of the method: as §2
[6] = substrate: CCCCCCCCCCCCC/C=C/[C@@H](O)[C@H](CO)NC(=O)CCCCCCCCCCCOc1ccc2c(=O)cc3oc4cc(N(CC)CC)ccc4nc-3c2c1; test: as §3; summary of the method: as §2
[7] = substrate: CCCCCCCCCCCCCCCC(=O)N[C@@H](CO)[C@H](O)/C=C/CCCCCCCCCOc1ccc2c(=O)cc3oc4cc(N(CC)CC)ccc4nc-3c2c1; test: as §3; summary of the method: as §2
[8] = substrate: CCCCCCCCCCCCC/C=C/[C@@H](O)[C@H](CO)NC(=O)CCCCCCCCCCCNc1ccc([N+](=O)[O-])c2nonc12; test: as §3; summary of the method: as §2
[9] = substrate: CCCCCCCCCCCCC/C=C/[C@@H](O)[C@H](CO)NC(=O)CCCCCCCCCCCNc1ccc([N+](=O)[O-])c2nonc12; test: Activity of mouse neutral ceramidase after 30 mins by TLC-based fluorescence imaging
[10] = substrate: CCCCCCCCCCCCCCCC(=O)N[C@@H](CO)[C@H](O)/C=C/CCCCCCCCCNc1ccc([N+](=O)[O-])c2nonc12; test: (§4) Activity of human recombinant acid ceramidase expressed in baculovirus infected Sf9 cells after 150 mins by Lineweaver-Burk plot analysis
Summary of the method: (§5)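 Recombinant human aCDase expressed in insect cells, at a fixed enzyme level, in 200 mM sodium acetate pH 4.5 with 200 mM NaCl and 0.1% Triton X-100. Substrate varied from 5 to 150 µM or 5 to 180 µM, added from DMSO stocks (DMSO <5% v/v), 37 °C for 150 min. Chloroform/methanol extraction, TLC, fluorescence imaging of cleaved and uncleaved spots. KM, Vmax and kcat taken from Lineweaver-Burk plots, mean ± SD of three independent experiments.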

[11] = substrate: CCCCCCCCCCCCC/C=C/[C@@H](O)[C@H](CO)NC(=O)CCCCCCCCCCCOc1ccc2c(=O)cc3oc4cc(N(CC)CC)ccc4nc-3c2c1; test: as §4; summary of the method: as §5
[12] = substrate: CCCCCCCCCCCCCCCC(=O)N[C@@H](CO)[C@H](O)/C=C/CCCCCCCCCOc1ccc2c(=O)cc3oc4cc(N(CC)CC)ccc4nc-3c2c1; test: as §4; summary of the method: as §5
[13] = substrate: CCCCCCCCCCCCC/C=C/[C@@H](O)[C@H](CO)NC(=O)CCCCCCCCCCCNc1ccc([N+](=O)[O-])c2nonc12; test: as §4; summary of the method: as §5
[14] = substrate: CCCCCCCCCCCCCCCC(=O)N[C@@H](CO)[C@H](O)/C=C/CCCCCCCCCNc1ccc([N+](=O)[O-])c2nonc12; test: (§6) Activity of human recombinant acid ceramidase expressed in baculovirus infected Sf9 cells assessed per ug of protein after 150 mins by Lineweaver-Burk plot analysis; summary of the method: as §5
[15] = substrate: CCCCCCCCCCCCC/C=C/[C@@H](O)[C@H](CO)NC(=O)CCCCCCCCCCCOc1ccc2c(=O)cc3oc4cc(N(CC)CC)ccc4nc-3c2c1; test: as §6; summary of the method: as §5
[16] = substrate: CCCCCCCCCCCCCCCC(=O)N[C@@H](CO)[C@H](O)/C=C/CCCCCCCCCOc1ccc2c(=O)cc3oc4cc(N(CC)CC)ccc4nc-3c2c1; test: as §6; summary of the method: as §5
[17] = substrate: CCCCCCCCCCCCC/C=C/[C@@H](O)[C@H](CO)NC(=O)CCCCCCCCCCCNc1ccc([N+](=O)[O-])c2nonc12; test: as §6; summary of the method: as §5

B1: Neutral ceramidase (Homo sapiens), Q9NR71 (protein)
chain: MAKRTFSNLETFLIFLLVMMSAITVALLSLLFITSGTIENHKDLGGHFFSTTQSPPATQGSTAAQRSTATQHSTATQSSTATQTSPVPLTPESPLFQNFSGYHIGVGRADCTGQVADINLMGYGKSGQNAQGILTRLYSRAFIMAEPDGSNRTVFVSIDIGMVSQRLRLEVLNRLQSKYGSLYRRDNVILSGTHTHSGPAGYFQYTVFVIASEGFSNQTFQHMVTGILKSIDIAHTNMKPGKIFINKGNVDGVQINRSPYSYLQNPQSERARYSSNTDKEMIVLKMVDLNGDDLGLISWFAIHPVSMNNSNHLVNSDNVGYASYLLEQEKNKGYLPGQGPFVAAFASSNLGDVSPNILGPRCINTGESCDNANSTCPIGGPSMCIAKGPGQDMFDSTQIIGRAMYQRAKELYASASQEVTGPLASAHQWVDMTDVTVWLNSTHASKTCKPALGYSFAAGTIDGVGGLNFTQGKTEGDPFWDTIRDQILGKPSEEIKECHKPKPILLHTGELSKPHPWHPDIVDVQIITLGSLAITAIPGEFTTMSGRRLREAVQAEFASHGMQNMTVVISGLCNVYTHYITTYEEYQAQRYEAASTIYGPHTLSAYIQLFRNLAKAIATDTVANLSRGPEPPFFKQLIVPLIPSIVDRAPKGRTFGDVLQPAKPEYRVGEVAEVIFVGANPKNSVQNQTHQTFLTVEKYEATSTSWQIVCNDASWETRFYWHKGLLGLSNATVEWHIPDTAQPGIYRIRYFGHNRKQDILKPAVILSFEGTSPAFEVVTI
Km [1]: 193 µM | Vmax [1]: 31.8 pmol/min | Km [2]: 85.3 µM | Vmax [2]: 10 pmol/min | Km [3]: 36.4 µM | Vmax [3]: 5.3 pmol/min | Km [4]: 190 µM | Vmax [4]: 62.4 pmol/min | specific activity [5]: 1.6 pmol/min/ng | specific activity [6]: 0.5 pmol/min/ng | specific activity [7]: 0.26 pmol/min/ng | specific activity [8]: 3.1 pmol/min/ng

B2: Neutral ceramidase (Mus musculus), Q9JHE3 (protein)
chain: MAKRTFSTLEAFLIFLLVIMTVITVALLTLLFVTSGTIENHKDSGNHWFSTTLGSTTTQPPPITQTPNFPSFRNFSGYYIGVGRADCTGQVSDINLMGYGKNGQNARGLLTRLFSRAFILADPDGSNRMAFVSVELCMISQRLRLEVLKRLESKYGSLYRRDNVILSAIHTHSGPAGFFQYTLYILASEGFSNRTFQYIVSGIMKSIDIAHTNLKPGKIFINKGNVANVQINRSPSSYLLNPQSERARYSSNTDKEMLVLKLVDLNGEDLGLISWFAIHPVSMNNSNHFVNSDNMGYAAYLFEQEKNKGYLPGQGPFVAGFASSNLGDVSPNILGPHCVNTGESCDNDKSTCPNGGPSMCMASGPGQDMFESTHIIGRIIYQKAKELYASASQEVTGPVLAAHQWVNMTDVSVQLNATHTVKTCKPALGYSFAAGTIDGVSGLNITQGTTEGDPFWDTLRDQLLGKPSEEIVECQKPKPILLHSGELTIPHPWQPDIVDVQIVTVGSLAIAAIPGELTTMSGRRFREAIKKEFALYGMKDMTVVIAGLSNVYTHYITTYEEYQAQRYEAASTIYGPHTLSAYIQLFRDLAKAIATDTVANMSSGPEPPFFKNLIASLIPNIADRAPIGKHFGDVLQPAKPEYRVGEVVEVIFVGANPKNSAENQTHQTFLTVEKYEDSVADWQIMYNDASWETRFYWHKGILGLSNATIYWHIPDTAYPGIYRIRYFGHNRKQELLKPAVILAFEGISSPFEVVTT
Km [9]: 22.3 µM | Vmax [9]: 4.7 pmol/min

B3: Acid ceramidase (Homo sapiens), Q13510 (protein)
chain: MPGRSCVALVLLAAAVSCAVAQHAPPWTEDCRKSTYPPSGPTYRGAVPWYTINLDLPPYKRWHELMLDKAPVLKVIVNSLKNMINTFVPSGKIMQVVDEKLPGLLGNFPGPFEEEMKGIAAVTDIPLGEIISFNIFYELFTICTSIVAEDKKGHLIHGRNMDFGVFLGWNINNDTWVITEQLKPLTVNLDFQRNNKTVFKASSFAGYVGMLTGFKPGLFSLTLNERFSINGGYLGILEWILGKKDVMWIGFLTRTVLENSTSYEEAKNLLTKTKILAPAYFILGGNQSGEGCVITRDRKESLDVYELDAKQGRWYVVQTNYDRWKHPFFLDDRRTPAKMCLNRTSQENISFETMYDVLSTKPVLNKLTVYTTLIDVTKGQFETYLRDCPDPCIGW
Km [10]: 204 µM | Vmax [10]: 12.2 pmol/min | Km [11]: 110 µM | Vmax [11]: 7.2 pmol/min | Km [12]: 81.8 µM | Vmax [12]: 3.9 pmol/min | Km [13]: 86.9 µM | Vmax [13]: 4.4 pmol/min | specific activity [14]: 0.244 pmol/min/µg | specific activity [15]: 0.143 pmol/min/µg | specific activity [16]: 0.078 pmol/min/µg | specific activity [17]: 0.0882 pmol/min/µg
